Measurements of several laboratories.
Each line is one published result; the experiments were not run side by side.
Observed: cell growth or viability

| SMILES | cell line | assay | setting | viability [%] |
| --- | --- | --- | --- | --- |
| CCOC(=O)c1nn(-c2cccc(Cl)c2)/c(=N/N=C(\C)c2ccc(NC(=O)c3ccccc3)cc2)s1 | HepG2 | MTT | 10 µM | 3 |
| CC(=NNC(=S)Nc1ccccc1)c1ccc(Nc2nnc(-c3ccc(Cl)cc3)c3ccccc23)cc1 | HepG2 | MTT | 10 µM, 24 h | 4.26 |
| CC(C)(C)c1cnc(CSc2cnc(NC(=O)C3CCN(CCCCCCCSc4cccc5c4C(=O)N(C4CCC(=O)NC4=O)C5=O)CC3)s2)o1 (stereo not shown) | HH | CCK-8 | 10 nM | 99.5 |
| CC(=O)Nc1ccc(/C(C)=N/N=c2\sc(C(C)=O)nn2-c2ccc(C)cc2)cc1 | HepG2 | MTT | 2.5 µM | 99.4 |
| CC(=NNC(=O)c1ccccc1)c1ccc(Nc2nnc(-c3ccc(Cl)cc3)c3ccccc23)cc1 | HepG2 | MTT | 0.625 µM, 24 h | 48.7 |
| CC(=O)c1nn(-c2ccc(C)cc2)/c(=N/N=C(\C)c2ccc(NC(=O)c3ccccc3)cc2)s1 | HepG2 | MTT | 10 µM | 6.81 |
| CC(C)(C)c1cnc(CSc2cnc(NC(=O)C3CCN(CCCCCCCCSc4cccc5c4C(=O)N(C4CCC(=O)NC4=O)C5=O)CC3)s2)o1 (stereo not shown) | HH | CCK-8 | 0.5 µM | 0 |
| CC(=NNC(=O)c1ccccc1Cl)c1ccc(Nc2nnc(-c3ccc(Cl)cc3)c3ccccc23)cc1 | HepG2 | MTT | 2.5 µM, 24 h | 4.78 |
| CC(=O)c1nn(-c2ccccc2Cl)/c(=N/N=C(\C)c2ccc(NC(=O)c3ccccc3)cc2)s1 | HepG2 | MTT | 78 nM | 71.7 |
| CC(C)(C)c1cnc(CSc2cnc(NC(=O)C3CCN(CCCCCSc4cccc5c4CN(C4CCC(=O)NC4=O)C5=O)CC3)s2)o1 (stereo not shown) | HH | CCK-8 | 10 nM | 93.5 |
| O=C(C=Cc1ccccc1)Nc1ccc(Oc2nnc(-c3ccc(Cl)cc3)c3ccccc23)cc1 | HepG2 | MTT | 5 µM, 24 h | 2.49 |
| CC(C)(C)c1cnc(CSc2cnc(NC(=O)C3CCN(CCCCSc4cccc5c4C(=O)N(C4CCC(=O)NC4=O)C5=O)CC3)s2)o1 (stereo not shown) | HH | CCK-8 | 0.5 µM | 0 |
| CC(=NNC(=O)COc1ccc2c(C)c(Cc3ccccc3)c(=O)oc2c1C)c1ccc(Br)cc1 | HepG2 | MTT | 1.6 µg/mL | 54.8 |
